Reference: ChEMBL document CHEMBL4373703 (J Med Chem, 2019)
In brackets after ≈: the same amount, converted by molar mass. Activity calls are given as the source filed them. The rule behind the calls is not given here.

Columns and labels:
[1] = Apparent permeability across apical to basolateral side in human Caco2 cells at 1 uM incubated for 2 hrs by LC-MS/MS analysis; type: ADME, cell-based; settings: Caco-2
[2] = Kinetic solubility of the compound; type: physicochemical; settings: read-out: Kinetic_solubility
[3] = molecular target: Voltage-gated inwardly rectifying potassium channel KCNH2 (Homo sapiens, UniProt Q12809); assay: Inhibition of human ERG expressed in HEK293 cells at -80 mV holding potential by […]; type: cell-based
[4] = Intrinsic clearance in human liver microsomes at 1 uM in presence of NADPH measured up to 30 mins by LC-MS/MS analysis; type: ADME, Microsome; settings: read-out: CLH
Mus musculus [5] = assay: Inhibition of B cell activation in C57BL/6 mouse at 1 mg/kg, po after 0.25 hr relative to control; type: functional
Mus musculus [6] = assay: Inhibition of B cell activation in C57BL/6 mouse at 1 mg/kg, po after 1 hr relative to control; type: functional
Summary of the method: (§1)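 Normal C57BL/6 mice received a single oral dose of 1 mg/kg and were tested in an in vivo B cell stimulation assay. Inhibition of B cell activation was read at 1 h and 24 h after dosing.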

Mus musculus [7] = assay: Inhibition of B cell activation in C57BL/6 mouse at 1 mg/kg, po after 24 hr relative to control; type: functional; summary of the method: as §1
[8] = Cmax in C57BL/6 mouse at 1 mg/kg, po; type: ADME, organism-based; set-up: dose 1 mg/kg, route oral; settings: in vivo
[9] = molecular target: T1, Tyrosine-protein kinase Tec (Homo sapiens, UniProt P42680); assay: Inhibition of N-terminal His6-tagged human TEC (174 to end aminoacids) expressed in baculovirus infected Sf21 cells at 1 uM; settings: sf21, 1 µM
T1 sequence (P42680 whole entry): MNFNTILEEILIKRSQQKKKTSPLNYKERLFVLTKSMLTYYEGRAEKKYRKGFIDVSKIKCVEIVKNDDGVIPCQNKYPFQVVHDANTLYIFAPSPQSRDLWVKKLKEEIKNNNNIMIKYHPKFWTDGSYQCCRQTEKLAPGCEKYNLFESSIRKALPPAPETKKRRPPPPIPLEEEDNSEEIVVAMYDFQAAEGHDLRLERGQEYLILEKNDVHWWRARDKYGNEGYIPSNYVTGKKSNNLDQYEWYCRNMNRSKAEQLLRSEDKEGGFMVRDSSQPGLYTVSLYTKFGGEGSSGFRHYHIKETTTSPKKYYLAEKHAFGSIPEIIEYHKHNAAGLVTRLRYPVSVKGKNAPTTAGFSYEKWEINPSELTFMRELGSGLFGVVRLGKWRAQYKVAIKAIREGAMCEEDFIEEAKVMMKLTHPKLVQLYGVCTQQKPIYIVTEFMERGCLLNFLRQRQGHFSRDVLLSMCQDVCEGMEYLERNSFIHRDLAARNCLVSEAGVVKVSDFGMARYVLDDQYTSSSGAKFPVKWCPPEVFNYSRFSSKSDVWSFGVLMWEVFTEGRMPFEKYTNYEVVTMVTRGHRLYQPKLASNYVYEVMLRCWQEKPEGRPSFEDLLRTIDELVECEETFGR

[10] = Tmax in NMRI mouse at 3 mg/kg, po administered as suspension; type: ADME, organism-based; settings: in vivo
[11] = Tmax in Wistar rat at 10 mg/kg, po administered as suspension; type: ADME, organism-based; settings: in vivo
[12] = Tmax in Mongrel dog at 3 mg/kg, po administered as suspension; type: ADME, organism-based, Canis lupus familiaris; settings: in vivo
[13] = Half-life in Mongrel dog plasma at 1 mg/kg, iv or 3 mg/kg, po administered as suspension; type: ADME, organism-based, Canis lupus familiaris
[14] = Half-life in NMRI mouse plasma at 1 mg/kg, iv or 3 mg/kg, po administered as suspension; type: ADME, organism-based
[15] = Half-life in Wistar rat plasma at 2 mg/kg, iv or 10 mg/kg, po administered as suspension; type: ADME, organism-based
[16] = Oral bioavailability in NMRI mouse at 3 mg/kg; type: ADME, organism-based; settings: in vivo
[17] = Oral bioavailability in Wistar rat at 10 mg/kg; type: ADME, organism-based; settings: in vivo
Mus musculus [18] = assay: Antiarthritic activity in […] model of collagen-induced arthritis assessed as reduction in ankle swelling at 3 mg/kg, po administered via gavage once daily starting from day 6 to day 16 and measured from day 11 to day 17 by caliper method; type: functional, organism-based
Summary of the method: (§2)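 Female Lewis rats with semi-established type II collagen arthritis were dosed by oral gavage once daily on days 6–16 with vehicle (20% hydroxypropyl-beta-cyclodextrin in H2O), test agent (0.3–30 mg/kg) or methotrexate 0.1 mg/kg. Ankle thickness was measured daily by caliper, and animals were terminated on day 17. n = 10 per treatment group, 4 normal controls; ANOVA vs vehicle, P ≤ 0.05.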

Mus musculus [19] = assay: Antiarthritic activity in […] model of collagen-induced arthritis assessed as reduction in ankle swelling at 10 mg/kg, po administered via gavage once daily starting from day 6 to day 16 and measured from day 11 to day 17 by caliper method; type: functional, organism-based; summary of the method: as §2
Mus musculus [20] = assay: Antiarthritic activity in […] model of collagen-induced arthritis assessed as reduction in ankle swelling at 30 mg/kg, po administered via gavage once daily starting from day 6 to day 16 and measured from day 10 to day 17 by caliper method; type: functional, organism-based; summary of the method: as §2
[21] = Stability of the compound in plasma (unknown origin) assessed as compound remaining at 4 hrs; type: ADME, cell-free; settings: read-out: Stability
Rattus norvegicus [22] = assay: Antiarthritic activity in Lewis rat model of collagen-induced arthritis assessed as reduction in ankle histopathological scores at 1 mg/kg, po administered via gavage once daily starting from day 6 to day 16 relative to control; set-up: scale not given: the % may be the effect or the level left
Rattus norvegicus [23] = assay: Antiarthritic activity in Lewis rat model of collagen-induced arthritis assessed as reduction in ankle histopathological scores at 3 mg/kg, po administered via gavage once daily starting from day 6 to day 16 relative to control; set-up: scale not given: the % may be the effect or the level left
Rattus norvegicus [24] = assay: Antiarthritic activity in Lewis rat model of collagen-induced arthritis assessed as reduction in ankle histopathological scores at 10 mg/kg, po administered via gavage once daily starting from day 6 to day 16 relative to control; set-up: scale not given: the % may be the effect or the level left
Rattus norvegicus [25] = assay: Antiarthritic activity in Lewis rat model of collagen-induced arthritis assessed as reduction in ankle histopathological scores at 30 mg/kg, po administered via gavage once daily starting from day 6 to day 16 relative to control; set-up: scale not given: the % may be the effect or the level left
Rattus norvegicus [26] = assay: Antiarthritic activity in Lewis rat model of collagen-induced arthritis assessed as reduction in ankle histopathological scores at 0.3 mg/kg, po administered via gavage once daily starting from day 6 to day 16 relative to control; set-up: scale not given: the % may be the effect or the level left

Chain of Voltage-gated inwardly rectifying potassium channel KCNH2 (Q12809 whole entry): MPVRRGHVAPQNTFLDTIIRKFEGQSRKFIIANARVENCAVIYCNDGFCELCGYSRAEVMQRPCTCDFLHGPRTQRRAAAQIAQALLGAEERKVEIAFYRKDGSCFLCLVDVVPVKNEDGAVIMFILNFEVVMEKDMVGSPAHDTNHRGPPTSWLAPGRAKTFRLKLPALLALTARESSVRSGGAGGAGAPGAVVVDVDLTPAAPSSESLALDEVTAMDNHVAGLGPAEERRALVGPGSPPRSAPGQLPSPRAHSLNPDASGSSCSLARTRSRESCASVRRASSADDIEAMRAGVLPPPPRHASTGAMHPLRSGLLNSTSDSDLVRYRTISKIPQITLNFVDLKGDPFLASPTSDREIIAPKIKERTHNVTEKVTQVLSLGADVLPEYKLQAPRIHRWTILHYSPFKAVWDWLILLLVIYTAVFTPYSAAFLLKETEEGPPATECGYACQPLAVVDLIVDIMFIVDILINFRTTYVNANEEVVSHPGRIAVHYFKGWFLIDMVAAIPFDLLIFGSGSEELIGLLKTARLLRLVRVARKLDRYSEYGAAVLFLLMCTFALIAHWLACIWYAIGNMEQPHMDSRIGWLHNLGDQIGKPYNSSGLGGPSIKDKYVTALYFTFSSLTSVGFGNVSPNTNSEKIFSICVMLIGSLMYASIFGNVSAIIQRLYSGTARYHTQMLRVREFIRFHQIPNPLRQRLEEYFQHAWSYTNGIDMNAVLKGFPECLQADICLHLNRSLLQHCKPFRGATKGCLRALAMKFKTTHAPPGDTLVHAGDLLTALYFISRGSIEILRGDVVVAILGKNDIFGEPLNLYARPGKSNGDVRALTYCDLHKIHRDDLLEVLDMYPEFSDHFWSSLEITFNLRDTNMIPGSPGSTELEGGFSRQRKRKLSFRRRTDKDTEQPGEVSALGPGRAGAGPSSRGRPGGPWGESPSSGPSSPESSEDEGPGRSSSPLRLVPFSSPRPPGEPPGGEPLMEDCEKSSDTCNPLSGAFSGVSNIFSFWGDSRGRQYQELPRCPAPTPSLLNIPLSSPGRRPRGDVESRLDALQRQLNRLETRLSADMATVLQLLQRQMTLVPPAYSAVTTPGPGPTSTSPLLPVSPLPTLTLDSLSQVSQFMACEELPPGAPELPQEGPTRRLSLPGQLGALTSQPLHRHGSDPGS

`C=CC(=O)N1CCC(CNc2ncnc(N)c2-c2ccc(Oc3ccccc3)cc2)CC1` [EVOBRUTINIB] gave a Papp A→B at 2 h, 1 µM [1] of 22 ×10⁻⁶ cm/s, a solubility kinetic [2] of 60 µM (≈ 25.8 µg/mL) and a Ki [3] of 3.1 µM. The microsomal CLint at 1 µM [4] was 110 µL/min/mg, the “inhibition (INH)” value (Mus musculus [5]) was 17% and the “inhibition (INH)” value (Mus musculus [6]) was 71%. The “inhibition (INH)” value (Mus musculus [7]) was 25%, the Cmax [8] was 52 nM and the “inhibition (INH)” value [9] was “Active”. For the same compound, the Tmax [10] was 0.25 to 1 h, the Tmax [11] was 0.25 to 1 h and the Tmax [12] was 0.25 to 1 h. The half-life [13] was 1 h, the half-life [14] was 1 h and the half-life [15] was 1 h. The bioavailability [16] was at most 25%, the bioavailability [17] was under 5% and the Activity (Mus musculus [18]) was “Active”. The Activity (Mus musculus [19]) was “Active”, the Activity (Mus musculus [20]) was “Active” and the remaining at 4 h [21] was 81%. The Activity (Rattus norvegicus [22]) was 3%, the Activity (Rattus norvegicus [23]) was 42% and the Activity (Rattus norvegicus [24]) was 63%. It also gave an Activity (Rattus norvegicus [25]) of 94% and an Activity (Rattus norvegicus [26]) of 1%.
